# Assay results gathered from unrelated publications.
# Target: cAMP-dependent protein kinase catalytic subunit beta (PRKACB, Homo sapiens, UniProt P22694)
SMILES,effect on,action,technique,tested at,quantity,result
O=C(Nc1cccnn1)N1CCC(=Cc2cccc(Oc3ccc(C(F)(F)F)cn3)c2)CC1,cell-free assay,,competition with immobilised ligand,1 µM,remaining binding,100%
COc1cc(-c2cc(-c3ccc(N4CCNCC4)cc3)cnc2C)cc(OC)c1OC,enzyme activity,inhibitor,,1 µM,inhibition,3%
COc1cc(Cl)c(C(=O)N[C@@H](CN[C@H]2CC[C@@H](N)CC2)Cc2ccc(C#N)cc2)cc1-c1ccc(CN[C@H](C)c2ccc(C)cc2)o1,enzyme activity,inhibitor,,1 µM,remaining activity,66%
Cc1sc(C(=O)NC2COC2)cc1-n1cc(NC(=O)Nc2c(F)cccc2Cl)cn1,enzyme activity,inhibitor,,10 µM,remaining activity,104%
CC(C)(O)[C@H]1CC[C@H](Nc2ccc3ncc(-c4cccc(C(F)(F)F)c4)n3n2)CC1,enzyme activity,inhibitor,,1 µM,remaining activity,97.7%
CN1CC(Oc2cnc(C#N)cc2-c2ccn3nc(NC(=O)C4CC4)cc3c2)C1,enzyme activity,inhibitor,,1 µM,inhibition,-10%
Cn1cnc(Br)c1C1=CN(c2ncnc3[nH]cnc23)CCS1,enzyme activity,inhibitor,radiometric,50 nM,inhibition,18.7%
Nc1ncnc2occ(-c3ccc(NC(=O)Nc4cc(C(F)(F)F)ccc4F)cc3)c12,enzyme activity,inhibitor,,20 µM,remaining activity,22%
Cc1ccc(C(=O)Nc2ccc(CN3CCN(C)CC3)c(C(F)(F)F)c2)cc1C#Cc1cnc2cccnn12,enzyme activity,inhibitor,,23.5 nM,remaining activity,83%
C[C@H](c1ccnc(Nc2nc3ccc(-c4cc(N(C)C)ncn4)cc3[nH]2)c1)N1CCN(C(=O)CC(F)(F)F)CC1,cell-free assay,,competition with immobilised ligand,0.1 µM,remaining binding,100%
O=C(Nc1cnn(-c2csc(C(=O)NC3COC3)c2)c1)Nc1ccccc1Cl,enzyme activity,inhibitor,,5 µM,remaining activity,99%
C[C@@H]1CN(c2cc(-c3nn(C)c4ccc(OC5(C)CC5)cc34)ncn2)C[C@H](C)O1,cell-free assay,,competition with immobilised ligand,1 µM,remaining binding,100%
Cc1ccc(C(=O)NCc2ccsc2)cc1C#Cc1cn(C(C)C)c2ncnc(N)c12,enzyme activity,inhibitor,,1 µM,activity vs control,111%
